Bioassay records: PubChem, The Scripps Research Institute Molecular Screening Center
RORA inh = inhibitors of orphan receptor RORA, primary screen, cell-based, luminescence; Nuclear receptor ROR-alpha (Homo sapiens), P35398; CHO-K1 Gal4-RORA LBD luciferase reporter; inhibition, % at 10 µM; hit rate 0.43% among 65,000; AID 561, 2006;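 active means inhibition above the mean of all tested compounds plus 3 SD, cut at about 52% in these data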
Target sequence (P35398 whole entry, looked up, the tested form may be a part): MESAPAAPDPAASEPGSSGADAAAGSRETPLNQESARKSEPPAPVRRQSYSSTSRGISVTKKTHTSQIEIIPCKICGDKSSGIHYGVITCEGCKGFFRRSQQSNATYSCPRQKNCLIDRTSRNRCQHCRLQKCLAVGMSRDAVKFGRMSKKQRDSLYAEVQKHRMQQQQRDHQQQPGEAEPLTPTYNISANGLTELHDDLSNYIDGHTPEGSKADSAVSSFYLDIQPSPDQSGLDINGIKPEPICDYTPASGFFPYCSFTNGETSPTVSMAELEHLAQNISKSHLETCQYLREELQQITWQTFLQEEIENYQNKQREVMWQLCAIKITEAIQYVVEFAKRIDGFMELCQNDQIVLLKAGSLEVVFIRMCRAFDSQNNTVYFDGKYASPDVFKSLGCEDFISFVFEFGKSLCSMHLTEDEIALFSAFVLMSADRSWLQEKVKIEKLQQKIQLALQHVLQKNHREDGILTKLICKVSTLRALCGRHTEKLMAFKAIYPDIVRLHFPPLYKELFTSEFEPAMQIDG
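Material: transiently transfected CHO-K1 cells, Gal4-DBD/human RORA-LBD fusion plus 5xGal4-luciferase reporter; doses: single concentration per compound, 10 µM final; incubation: 20 h at 37 °C; detection: luminescence from basal luciferase reporter expression; read-out: % inhibition of basal luciferase versus +RORA/-RORA DMSO controls; replication: tested once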
A number is an active result. Many of the other results were omitted from the sample, so hits are more common in it than they were.

Results for Cc1ccc(N2C(=O)[C@@H]3C(c4ccc(F)cc4)=NO[C@@H]3C2=O)cc1 ?
RORA inh: inactive

How did COc1ccc(NC(=O)c2cnc3ccccn3c2=O)cc1OC do in these assays?
RORA inh: inactive

What do the screens show for `CCc1ccc(-c2nc(CSCC(=O)N3CCN(c4ccccn4)CC3)c(C)o2)cc1`?
RORA inh: inactive

Results for CCCCn1c(SCC(=O)N2CCN(c3ccccc3)CC2)nc2ccsc2c1=O ?
RORA inh: inactive

What do the screens show for `Cc1cccc(NC(=O)Nc2ccc(C#N)cc2)n1`?
RORA inh: 60

What do the screens show for `Cc1ccc2[nH]c(-c3cccc(N)c3)cc2c1`?
RORA inh: inactive

How did c1ccc(-c2nnc(SCc3cn4ccsc4n3)o2)cc1 do in these assays?
RORA inh: inactive

Results for Cc1noc(C)c1COC(=O)CCc1nc2ccccc2c(=O)[nH]1 ?
RORA inh: inactive

What do the screens show for `CC(=O)Cc1nsc(Nc2ccc3c(c2)OCCO3)n1`?
RORA inh: inactive

Results for CCC(=O)Nc1nc2ccc3nc(C)sc3c2s1 ?
RORA inh: inactive

What do the screens show for `O=C(OCc1nc2ccccc2s1)c1cccs1`?
RORA inh: inactive

How did Cc1cc(C(=O)COC(=O)c2ccc3c(c2)OCO3)c(C)n1Cc1cccs1 do in these assays?
RORA inh: inactive

How did CCc1nn2cc(-c3ccccc3)nc2s1 do in these assays?
RORA inh: 66

Results for COC(=O)c1cccc2c1-c1ccccc1/C2=N/O ?
RORA inh: inactive

What do the screens show for `COCCNC(=O)CSCc1nc(-c2ccc(SC)cc2)oc1C`?
RORA inh: 89

How did COc1ccc(CCNc2ncnc3c2oc2ccccc23)cc1OC do in these assays?
RORA inh: 84

How did Cc1nc2nc(-c3cccs3)cn2nc1C do in these assays?
RORA inh: inactive

Results for CN(C)c1ccc(NC(=O)c2ccc(COc3cccc(Cl)c3)o2)cc1 ?
RORA inh: inactive

How did O=C(CSc1nnnn1-c1ccccc1)NC(=O)Nc1ccc2c(c1)OCCO2 do in these assays?
RORA inh: inactive

What do the screens show for `CC1CCN(c2ccc(C(=O)O)cc2N)CC1`?
RORA inh: inactive

How did Cc1ccc(-c2csc(NC(=O)c3ccno3)n2)cc1 do in these assays?
RORA inh: inactive

How did COc1ccc(-c2cc(C(F)F)n3ncc(C(=O)N4CCN(C(=O)c5ccco5)CC4)c3n2)cc1 do in these assays?
RORA inh: inactive

How did CCC(C)[C@H](N)c1nnc(SCc2cccc(F)c2)o1 (stereo partly drawn) do in these assays?
RORA inh: inactive

What do the screens show for `COc1ccc(N/C=C2\CCOC2=O)cc1`?
RORA inh: inactive

How did Cc1cc(C)n(-c2ncnc3c2oc2ccccc23)n1 do in these assays?
RORA inh: inactive

Results for Cc1c(C(=O)N2CCOCC2)sc2nc(-c3ccccc3)cn12 ?
RORA inh: inactive

What do the screens show for `O=C(Nc1ccc2c(c1)OCCO2)C1CCN(S(=O)(=O)c2ccc(Br)s2)CC1`?
RORA inh: inactive

Results for CCN1CCN(Cc2ccc(NC(=O)Nc3ccccc3OC)cc2)CC1 ?
RORA inh: inactive

Results for Cc1ccc(-c2nnc(Nc3ccccc3)o2)cc1 ?
RORA inh: 61

What do the screens show for `COc1ccc2cc3c(N)c(C(=O)N4CCCC4)sc3nc2c1`?
RORA inh: inactive

How did O=C(COc1ccccc1)n1nc(-c2ccc(Cl)cc2)nc1NCc1ccco1 do in these assays?
RORA inh: inactive

Results for O=C(c1ccc(Cl)cc1)N1CCCCC(Sc2nnc(-c3ccc4c(c3)OCO4)o2)C1=O (stereo not drawn) ?
RORA inh: 76

How did O=C(C1CC(=O)N(c2ccccc2)C1)N1CCN(C2=NS(=O)(=O)c3ccccc32)CC1 (stereo not drawn) do in these assays?
RORA inh: inactive

What do the screens show for `O=S1(=O)C=C(Sc2nc3cc(Cl)ccc3o2)c2ccccc21`?
RORA inh: 75

How did O=C(CC1Oc2ccccc2NC1=O)NCc1ccccc1 (stereo not drawn) do in these assays?
RORA inh: inactive
